Here are results for 3 molecules from ChEMBL document CHEMBL1125641, “Syntheses and in vitro evaluation of water-soluble "cationic metalloporphyrin-ellipticine" molecules having a high affinity for DNA” (J Med Chem, 1991).

Experiment [1] has as its system L1210. The experiment is described as follows: Concentration required to reduce 50% growth of L1210 cells in 48 hr. The experiment is classed as functional, cell-based, Mus musculus. In a few lines: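 Murine leukemia L1210 cells grown in vitro with the derivatives, which were dissolved in water. Growth was scored after 48 h against untreated controls. IC50 is the concentration that cuts cell multiplication by 50%. Values are the mean of two or three determinations, or four independent experiments where a standard deviation is given.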

The subject of experiment [2] is Nucleic Acid. In words: DNA affinity constant to poly[d(A-T)]. The experiment is classed as nucleic-acid assay. To be noted: Bos taurus. In a few lines: (§1)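 Ethidium bromide displacement at 25 °C in 0.01 M cacodylate pH 7.0 with 10 mM NaCl, using 1.26 μM EB and 1 μM polynucleotide (poly[d(A-T)] or poly[d(G-C)]). Bound-EB fluorescence was read across varying drug concentrations. The concentration displacing 50% of EB came from nonlinear-regression fitting, and Kapp was derived from it by the Baguley method.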

Experiment [3] has as its system L1210. In words: Concentration required to reduce 50% growth of L1210 cells in 48h; b=No inhibition at 7.5 uM. The experiment is classed as functional, cell-based, Mus musculus. In a few lines: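 Murine leukaemia L1210 cells grown in vitro, with the metalloporphyrin derivatives dissolved in water. Growth was measured after 48 h against untreated controls. IC50 is the concentration that cuts the rate of cell multiplication by 50%. Values are the mean of two or three determinations, or of four independent experiments where a deviation is given.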

Experiment [4] has as its system Nucleic Acid. In words: DNA affinity constant to poly[d(G-C)]. The experiment is classed as nucleic-acid assay. As to conditions: Bos taurus. In a few lines:
as §1

Setting [5] is: tested as the Zn salt or complex.

On to BLEOMYCIN, for which the IC50 in the experiment on L1210 [1] (l1210) is 1700 nM.

Consider `CC(=O)[O-].CC(=O)[O-].CC(=O)[O-].CC(=O)[O-].COc1ccc2[nH]c3c(C)c4cc[n+](CCCCC(=O)Nc5ccc(-c6c7nc(c(-c8cc[n+](C)cc8)c8ccc([nH]8)c(-c8cc[n+](C)cc8)c8nc(c(-c9cc[n+](C)cc9)c9ccc6[nH]9)C=C8)C=C7)cc5)cc4c(C)c3c2c1.[Zn]`, for which the K app in the experiment on Nucleic Acid [2] (setting [5]) was 2e+09 M⁻¹; with Nucleic Acid [4] (setting [5]), 1.9e+08 M⁻¹. In addition, the IC50 entry with L1210 [3] is listed as “No growth inhibition”.

For the molecule `COc1ccc2[nH]c3c(C)c4cc[n+](CCCCC(=O)O)cc4c(C)c3c2c1`, the K app is 2.5e+06 M⁻¹ in the experiment on Nucleic Acid [2] and 4.9e+06 M⁻¹ in the experiment with Nucleic Acid [4]. The molecule also registered an IC50 with L1210 [1] (Mus musculus, L1210, 48 h) of more than 23000 nM.

In general, IC50 refers to the concentration at which inhibition is half-maximal. A lower IC50 goes with higher potency.
